Measured values as given in PubChem BioAssay AID743257 (The Scripps Research Institute Molecular Screening Center, 2014).
Out of some 2,900 compounds screened, about 1,900 (66%) were called active. The set was probably picked from earlier hits. These entries were drawn from the full list. A number with no mark means an inactive call.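 Rule for the calls: active = mean inhibition across replicates above the hit cutoff set in the primary screen (cut at about 8.5% in these data); inactive = the rest.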

What follows are molecules tested against Disintegrin and metalloproteinase domain-containing protein 17 (Homo sapiens) (UniProt P78536) (assay: inhibition of human ADAM17 protease activity – biochemical, QFRET peptide cleavage, confirmation (AID 743257;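 note: 0% = DMSO wells and 100% = marimastat wells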)). Conditions: recombinant ADAM17, EDANS/DABCYL QFRET peptide cleavage; at 6.95 µM; active compounds read high.
Disintegrin and metalloproteinase domain-containing protein 17 (Homo sapiens), sequence (P78536 215-824 limits assumed): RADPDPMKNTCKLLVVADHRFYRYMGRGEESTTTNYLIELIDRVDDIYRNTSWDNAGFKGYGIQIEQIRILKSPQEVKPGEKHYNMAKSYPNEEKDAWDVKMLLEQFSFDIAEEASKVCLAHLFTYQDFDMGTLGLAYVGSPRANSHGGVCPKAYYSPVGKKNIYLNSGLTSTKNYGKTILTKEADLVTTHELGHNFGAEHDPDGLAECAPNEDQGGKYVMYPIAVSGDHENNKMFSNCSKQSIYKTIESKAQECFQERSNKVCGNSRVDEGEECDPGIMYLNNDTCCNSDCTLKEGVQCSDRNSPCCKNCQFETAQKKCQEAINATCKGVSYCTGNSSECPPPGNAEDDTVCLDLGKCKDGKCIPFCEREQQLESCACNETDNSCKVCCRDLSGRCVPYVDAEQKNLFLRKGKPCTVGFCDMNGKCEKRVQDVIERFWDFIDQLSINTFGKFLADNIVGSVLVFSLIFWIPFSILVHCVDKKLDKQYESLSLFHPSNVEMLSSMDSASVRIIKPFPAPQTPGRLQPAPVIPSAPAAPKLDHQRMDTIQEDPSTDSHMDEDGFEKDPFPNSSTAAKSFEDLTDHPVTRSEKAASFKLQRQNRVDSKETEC
How it was run: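 Assay system: human ADAM17 protease with quenched FRET peptide substrate / Buffer or medium: 50 mM HEPES buffer, pH 7.5, with 0.01% Brij / Schedule: 30 min preincubation, 3 h reaction / Technique: fluorescence at ex 359 nm, em 460 nm / Read-out: percent inhibition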
With `CCOC(=O)CC(SP1(=S)OCC2(CCCCO2)C(C2CCCCO2)O1)C(=O)OCC` (configuration not stated) the inhibition was 24.1% (active). `COC(=O)C1=C(c2ccc(-c3ccccc3)c(F)c2)C[C@@H]2CC[C@H]1N2C(=O)NCc1ccc(F)cc1` was tested, and the inhibition was 7.03%.
